Test results published in PubChem BioAssay.
Inconclusive results are not listed.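 Rule for the calls, unless noted: active = RAM network inhibition above 8.4% in each of two replicates, 3 SD over the compound average; inconclusive = above 8.4% inhibition in only one replicate; inactive = 8.4% inhibition or less in each replicate.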

Columns and labels:
[1] = S. cerevisiae growth inhibition in permissive medium (OD615), pilot counter-assay for S. cerevisiae lifespan shortening project, permissive growth control (AID 705;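 active = growth inhibition above 25% in both replicates, a cutoff set 3 SD above the mean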); conditions: OD615, 24 h, at 10 µM, hits give high values
Summary of the method: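 System: Engineered DeaD yeast | Buffer or medium: SC raffinose/galactose permissive medium | Doses: 10 µM single dose, 0.25% DMSO | Times: 24 h exposure, 30 °C | Measured by: OD615 turbidity read | Read-out: Yeast growth inhibition indicated by reduced 24 h OD615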

[2] = S. cerevisiae growth inhibition in restrictive medium, OD615, pilot screen, restrictive growth control, yeast lifespan reduction project (AID 706;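 active = growth inhibition above a set limit, 3 SD over mean compound inhibition, in both replicates, cut at about 43% in these data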;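 note: modified DeaD lifespan yeast strain shifted to restrictive glucose medium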); conditions: OD615, 48 h, at 10 µM, hits give high values
Summary of the method: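 Assay system: engineered S. cerevisiae DeaD strain; Buffer or medium: CSMM-D glucose medium; Dosing: 10 µM compound, 0.25% DMSO; Times: cell pre-growth 4 h, compound exposure 48 h, 30 °C; Detection: absorbance (optical density) measured at 615 nm.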

[3] = doxorubicin toxicity protection in MRP-1 cells – H69AR cells, CellTiter-Glo, duplicate, MRP-1 activator project, pilot screen (AID 807;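 active = viability increase at or above a cutoff of the median across tested compounds plus 3 SD, cut at about 8.5% in these data, passing the limit was not always enough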;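 note: compound pretreatment 18-22 h then 72 h combined with doxorubicin; 0% = doxorubicin alone and 100% = vehicle without doxorubicin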); conditions: H69AR viability with doxorubicin, CellTiter-Glo luminescence; at 10 µM; hits give high values
[4] = viability of HCT116 without oncogenic beta-catenin – human colon tumor cells, pilot screen (AID 823;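 active = cell viability at or below a set limit in both duplicate runs, the limit being the all-compound median minus 4 SD, cut at about 23% in these data, passing the limit was not always enough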;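 note: 0% = wells killed by 20 µM Hyamine and 100% = untreated DMSO cell wells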); conditions: HCT116 beta-catenin knockout viability, CellTiter-Glo, 60 h; at 10 µM; hits give low values
[5] = viability of PTEN-null HCT116 cells – cell-based, HCT116 clonal line, CellTiter-Glo, pilot screen (AID 824;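 active = viability at or below 27.92% in each of two runs, the all-compound median minus 4 SD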;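 note: 0% = 20 µM Hyamine control and 100% = vehicle cell control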); conditions: HCT116 PTEN-deleted viability, 60 h, at 10 µM, hits give low values
[6] = RAM pathway blockade in budding yeast – dse1pr::URA3 reporter, 5-FOA selection, pilot screen (AID 869;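 active = inhibition over a set limit, the all-compound mean plus 3 SD, in both replicate runs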;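 note: 0% = DMSO wells with no growth and 100% = 10 µM 1-NA-PP1 with full growth; RAM network block rescues cells from 5-FOA so hits raise OD615 growth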); conditions: S. cerevisiae dse1pr::URA3 5-FOA growth, OD615, 2 d; at 10 µM; hits give high values; strain carries analog-sensitive mutant Cbk1 kinase
[7] = RAM signaling pathway blockade in yeast – S. cerevisiae, Pdr1DBD-CYC8 efflux-inhibited sensitized strain, primary screen (AID 1298);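 note: 0% = DMSO untreated cells without growth and 100% = 10 µM 1-NA-PP1 full growth; higher means more yeast growth rescued from 5-FOA killing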; conditions: S. cerevisiae cbk1-as DSE1-URA3 strain, 5-FOA growth OD615, 2 d; at 50 µM; hits give high values

CC1(C)Cc2ccccc2-c2nc(NCCCO)n(-c3ccccc3)c(=O)c21
inactive: growth inhibition [1] -18.3% | growth inhibition [2] -18.9% | viability increase [3] -0.84% | viability [4] 97.7% | viability [5] 91.3% | inhibition [6] 1.07% | RAM network inhibition [7] 5.29%

CN1CCN(c2nc3c(c(=O)n(C)c(=O)n3C)n2CCSc2nc3ccccc3s2)CC1
inactive: growth inhibition [1] -5.4% | growth inhibition [2] -16.2% | viability increase [3] -3.94% | viability [4] 100% | viability [5] 96.1% | inhibition [6] 1.37% | RAM network inhibition [7] 3.29%

CCOc1ccc(-n2c(SCC(=O)Nc3ccc4c(c3)OCO4)nc3c(c2=O)SCC3)cc1
inactive: growth inhibition [1] 3.25% | growth inhibition [2] -5.91% | viability increase [3] -1.65% | viability [4] 92.5% | viability [5] 86.5% | inhibition [6] 1.83% | RAM network inhibition [7] 4.16%

COc1ccc(Cc2nc(-c3ccc(-n4cccc4)cc3)no2)cc1
inactive: growth inhibition [1] 0.23% | growth inhibition [2] -11.5% | viability increase [3] 3.66% | viability [4] 98.3% | viability [5] 88% | inhibition [6] 3.82% | RAM network inhibition [7] 3.16%

Cc1nc2sc(C(c3ccco3)N3CCN(C(c4ccccc4)c4ccccc4)CC3)c(O)n2n1 (stereo unspecified)
inactive: growth inhibition [1] -4.01% | growth inhibition [2] 2.75% | viability increase [3] -4.32% | viability [4] 75.6% | viability [5] 62.6% | inhibition [6] 1.81% | RAM network inhibition [7] 10.8%

CCOc1ccccc1C1N(c2ccc(OC)cc2)C(=O)C2CCCN21 (stereo unspecified)
inactive: growth inhibition [1] -3.72% | growth inhibition [2] -10.4% | viability increase [3] -0.9% | viability [4] 99.8% | viability [5] 101% | inhibition [6] 2.9% | RAM network inhibition [7] -1.29%

c1ccc(C(Cc2nc(-c3cccnc3)no2)c2ccccc2)cc1
inactive: growth inhibition [1] -8.42% | growth inhibition [2] -4.57% | viability increase [3] 0.35% | viability [4] 90.8% | viability [5] 88.2% | inhibition [6] 1.46% | RAM network inhibition [7] 7.55%

CCN(CCNC(=O)CCCn1nc(C)n2c(cc3sccc32)c1=O)c1ccccc1
inactive: growth inhibition [1] -7.8% | growth inhibition [2] -4.82% | viability increase [3] 1.17% | viability [4] 97.2% | viability [5] 93% | inhibition [6] -0.2% | RAM network inhibition [7] 6.63%

O=C(O)CCn1c(-c2ccccc2)cc2c1CCCC2=O
inactive: growth inhibition [1] 1.65% | growth inhibition [2] -0.555% | viability increase [3] -0.35% | viability [4] 95.7% | viability [5] 95% | inhibition [6] 4.84% | RAM network inhibition [7] 0.47%

CCn1c(=NC(=O)CN2C(=O)CCC2=O)sc2c(OC)ccc(OC)c21
inactive: growth inhibition [1] -5.83% | growth inhibition [2] -14.7% | viability increase [3] -2.94% | viability [4] 87.4% | viability [5] 96% | inhibition [6] 2.75% | RAM network inhibition [7] 6.17%

O=C(Cn1cc2c(n1)CCCCC2)NCc1ccccn1
inactive: growth inhibition [1] -5.75% | growth inhibition [2] -16.1% | viability increase [3] -2.27% | viability [4] 95.6% | viability [5] 90.8% | inhibition [6] 3.27% | RAM network inhibition [7] 4.15%

CSC1=NCCN1C(=O)c1ccc(Br)o1
inactive: growth inhibition [1] -2.9% | growth inhibition [2] -7.89% | viability increase [3] 2.54% | viability [4] 102% | viability [5] 94.5% | inhibition [6] 0.975% | RAM network inhibition [7] 7.19%

O=C1N/C(=N/c2ccccn2)SC1Cc1ccccc1 (stereo unspecified)
inactive: growth inhibition [1] 0.405% | growth inhibition [2] 1.97% | viability increase [3] 0.48% | viability [4] 102% | viability [5] 93.6% | inhibition [6] 3.98% | RAM network inhibition [7] 6.35%

CC(C)n1c(CCCO)nc2ccccc21
inactive: growth inhibition [1] -11.3% | growth inhibition [2] -5.23% | viability increase [3] -1.64% | viability [4] 95.7% | viability [5] 88.1% | inhibition [6] 0.93% | RAM network inhibition [7] 0.19%

CCC(=NCCc1ccccc1)C1=C(O)CCC1=O
inactive: growth inhibition [1] 3.04% | growth inhibition [2] -0.44% | viability increase [3] -2.05% | viability [4] 98.3% | viability [5] 98.8% | inhibition [6] 0.325% | RAM network inhibition [7] 2.13%

Oc1c(C(c2ccccc2)N2CCCCC2)sc2ncnn12 (stereo unspecified)
inactive: growth inhibition [1] -0.17% | growth inhibition [2] -3.96% | viability increase [3] -0.8% | viability [4] 95.7% | viability [5] 91.8% | inhibition [6] 1.76% | RAM network inhibition [7] 0.66%

O=C1C(C=NCc2ccco2)=C(O)c2ccccc21
inactive: growth inhibition [1] -0.635% | growth inhibition [2] -1.76% | viability increase [3] -3.09% | viability [4] 82.1% | viability [5] 89.9% | inhibition [6] 0.74% | RAM network inhibition [7] -0.41%

O=C(O)CCNc1cc2ccccc2cc1C(=O)O
inactive: growth inhibition [1] -15.4% | growth inhibition [2] -3.88% | viability increase [3] -1.49% | viability [4] 97.3% | viability [5] 96.5% | inhibition [6] 1.59% | RAM network inhibition [7] -0.37%
